Measurements reported in ChEMBL document CHEMBL4513216, “Probing the Open Global Health Chemical Diversity Library for Multistage-Active Starting Points for Next-Generation Antimalarials” (ACS Infect Dis, 2020).

experiment: Toxicity liver stage against HepG2, at 10uM; format: cell-based; design: test concentration 10 uM, cell line HepG2-A16-CD81EGFP; conditions: human, HepG2-A16-CD81EGFP cells; read-out: INHIBITION
Procedure, shortened: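 Uninfected HepG2-A16-CD81EGFP cells, 3 × 10^3 per well, 1536-well, plated on prespotted compound at 10 μM final, parasite-free screening media added to match infected plates; puromycin 10 μM positive, DMSO 0.5% negative; run in parallel with 48 h PbLuc assay at 37 °C, 5% CO2; viability by CellTiter-Glo luminescence, normalized to controls.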

Structure (SMILES)	cytotoxicity at 10 µM [%]
CC(C)(C)C(=O)N[C@H]1C[C@@H](Cc2cc(CN3CCOCC3)on2)C1(C)C	-7.15
O=C(O)CCCNC(=O)N1CCc2c([nH]c3ccc(Cl)cc23)C1	8.13
COc1nn(C)cc1C(=O)NCC(=O)NCc1ccccn1	-3.56
O=C(CN1C(=O)CCC1=O)N1CCC(CSCc2ccco2)CC1	-8
Cc1ccccc1CN1CCC2(CCCN2C(=O)C(C)C)CC1	11.7
O[C@H]1CCN(CC2CCOC2)[C@H]1Cc1ccncc1 (some centres not stated)	-2.32
COc1ccc(S(=O)(=O)N2CCn3cnc(COCC4CC4)c3C2)cc1	-0.262
CC(C)(C)C(=O)N1C[C@@H]2COC[C@]2(c2nnc(C3CC3)o2)C1	-2.47
CC(C)NC(=O)C(NC(=O)N1CCN(c2ccc(Cl)cc2)CC1)C(C)C (configuration not stated)	5.69
CCNC(=O)c1ccc2c(c1)nc1n2CCN(Cc2ccco2)C1	-5.64
CCN1CC2(CC1=O)CN(Cc1cccs1)CCN(C(=O)C(C)C)C2 (configuration not stated)	-13.9
OC1CCCOC12CCN(CCCOc1ccccc1F)CC2 (configuration not stated)	3.4
Cc1nc(-c2c(C)noc2C)cc(C2CCN(S(=O)(=O)N(C)C)CC2)n1	4.62
CC(=O)N1CCCC1c1nccnc1NCc1cccnc1 (configuration not stated)	-6.72
Cc1ccc2[nH]c(C3CCN(CC(N)=O)CC3)nc2c1	3.23
COc1cccc(-c2cc(C3CCCNC3)ccn2)c1 (configuration not stated)	0.207
COc1ccc([C@@H]2CN(C(=O)c3cscn3)C[C@H]2C(=O)O)cc1	-18.2
CC(=O)N1CC(c2ccnc(Nc3ccc(C)cn3)n2)C1	-31.1
CCN(Cc1ccncc1)CC1(O)CCN(C(=O)c2cccc(C)c2)C1 (configuration not stated)	-25.1
Nc1nccnc1C1CN(C(=O)c2cnccn2)CCO1 (configuration not stated)	-9.17
Cc1c[nH]nc1C1CCN(S(=O)(=O)N(C)C)C1 (configuration not stated)	-13

Structure (SMILES)	cytotoxicity at 10 µM [%]
Cc1cccc(C(=O)N2CCCC2)c1NCC(=O)NC1(C#N)CCCC1	-11.5
Cc1noc(C)c1CSCc1csc(CS(C)(=O)=O)n1	-17
Cc1nnc(CN(C)CC(=O)NCCc2ccc(F)cc2)n1C	2.25
Cc1ccc(N2N=C(C(=O)N(C)Cc3ccco3)NCC2=O)cc1	6.27
NC(=O)CC1CCCN(C(=O)NCC2(c3cccs3)CCCC2)C1 (configuration not stated)	1.9
Cc1noc(C2CCCN(Cn3cc(Cl)cn3)C2)n1 (configuration not stated)	2.42
CC(NC(=O)N1CCCN(C)CC1)c1ccc2c(c1)OCCO2 (configuration not stated)	-6.36
CC(C(=O)Nc1cccc(Cl)c1SC(F)F)S(C)(=O)=O (configuration not stated)	0.685
CCOC(C)c1nc(CN2CCN(CC(F)F)CC2)cs1 (configuration not stated)	-8.94
Cc1cnc(NC(=O)N2CCCCCC2)s1	-2.81
O=S(=O)(NCC1COc2ccccc2C1)N1CCCCCC1 (configuration not stated)	-0.138
N#Cc1ccc(CN2C(=O)c3ccccc3CS2(=O)=O)cc1	-4.17
CCS(=O)(=O)N(C)C1CCN(c2cccc(F)c2C(C)=O)CC1	9.61
Cc1cc(OC(F)F)c(C(=O)N2CCC(CN(C)C)CC2)s1	6.04
Cc1ccc(-c2nnc(CN3CC(n4cc(C)cn4)C3)o2)cc1	2.48
NC(=O)CN(Cc1ccc(Br)cc1)C(=O)c1ccncc1	4.16
c1csc(C2(NCc3csc(C4CC4)n3)CCCC2)n1	-3.75
CC(C)(NS(C)(=O)=O)c1nc(-c2ccc(F)cc2Cl)no1	4.98
CC(C)C(C)N1Cc2cccc(NCC(=O)N(C)C)c2C1 (configuration not stated)	8
COC(=O)c1cccc(S(=O)(=O)NC(=O)c2cccc(OC)c2OC)c1	12.2
COc1ncc(NCc2csc(-c3ccco3)n2)cc1C(N)=O	-17.9

Structure (SMILES)	cytotoxicity at 10 µM [%]
O=C(COCc1ccccc1Cl)N1CCN(c2cnccn2)CC1	7.57
CCCNC(=O)Nc1cccc2c1CCN(S(C)(=O)=O)C2	-7.92
CNC(=O)Cc1ccc(NC(=O)NC(C)C(C)C)cc1 (configuration not stated)	-4.69
CS(=O)(=O)c1ccccc1C(=O)NCC1Cc2ccccc2O1 (configuration not stated)	-9.6
Cc1cnc(C(=O)N2C[C@H]3CN(Cc4cccc(F)c4)C(=O)[C@H]3C2)cn1	-85.7
Cc1csc2ncc(-c3ccnc(NC4CCOCC4)n3)c(=O)n12	-4.36
O=C(C1CCS(=O)(=O)CC1)N1CCC(c2ccc(F)cc2)C1 (configuration not stated)	-60.1
Cc1noc(C(C)N(C)CC(=O)NCCc2ccc(Cl)cc2)n1 (configuration not stated)	10.3
COCc1cc(N2CCN(C3CCCCC3)CC2)n2nccc2n1	3.59
O=c1[nH]c(COc2ccc(Cl)cc2)nc2c1CCNC2	6.6
CC(O)c1cccc(N2CCC3(CCC(=O)N(C4CCCC4)C3)CC2)n1 (configuration not stated)	-3.56
Cc1nc(C2CCCNC2)cc(N(C)CCc2cn[nH]c2)n1 (configuration not stated)	-9.91
CN(C)CCN(C)C(=O)c1cn(CC2CCCCC2)nn1	-3.61
Cc1nc(N2CCCN(c3ncccn3)CC2)c2cnn(C)c2n1	0.977
COc1ccc(F)cc1C(=O)N1CCC2(CCC(=O)N(C(C)C)C2)CC1	-4.75
Cn1ccc(C(=O)N2CCC(Cc3cccc4cccnc34)C2)n1 (configuration not stated)	2.16
COc1cc(CNCC(O)c2ccccc2F)cc2c1OCO2 (configuration not stated)	-5.53
C=C(Br)CN(C)C1CCN(CCc2ccccn2)CC1	0.953
Cc1n[nH]c(C)c1C1COCCN1C(=O)c1cc(F)ccc1F (configuration not stated)	-9.24
CCc1nc(CN2CCN(C(=O)C3(C#N)CCCCC3)CC2)cs1	-3.6
Cc1cc(CN(C)C(=O)c2ccc(Cl)cc2N2CCCC2=O)no1	-15.9

Structure (SMILES)	cytotoxicity at 10 µM [%]
CCn1cnnc1C1CCN(C(=O)c2cc3c(s2)CCOC3)CC1	-6.37
Cc1nccn1C1CCCN(C(=O)c2cnc[nH]2)C1 (configuration not stated)	-5.43
CCN(CC(=O)NC1(C)CCS(=O)(=O)C1)Cc1ccc(OC)c(F)c1 (configuration not stated)	-9.44
Cc1ccc(-c2nc(CN3CCn4c(C)nnc4C3)co2)cc1	-8.03
COc1ncccc1CNC(=O)NCCNS(C)(=O)=O	-14.4
CCCC(=O)N(C)CC(=O)Nc1ccc(Br)cn1	-15.5
Cc1ccoc1C(=O)NC1CCN(Cc2ccccc2C#N)CC1	-3.51
CC(C)(C)c1noc(CN2CCCN(Cc3cccs3)CC2)n1	-8.8
COc1cc(CNC(=O)C2CC(=O)N(C(C)C)C2)ccn1 (configuration not stated)	-5.36
CN(Cc1ccsc1)C(=O)Nc1ccc(S(=O)(=O)N(C)C)cc1	2.23
CN(C)c1ncc2c(O)nc(C3CCNCC3)cc2n1	13.3
CC(C)N1CCC2(CCCNC2)C1=O (configuration not stated)	0.906
COCC1CN(Cc2ccc(F)cc2)Cc2nnn(CC3CC3)c21 (configuration not stated)	3.4
O=C(c1ccsc1)N1CCOC2(CCN(Cc3cccnc3)CC2)C1	-3.12
CN(C)CCN1C[C@@H]2CN(S(=O)(=O)c3cccs3)C[C@@H]2C1=O	0.0221
O=C(NC1CCCC1)[C@H]1CC[C@@H]2[C@@H](CCN2c2ncc(F)cn2)O1	0.441
O=S(=O)(C1CC1)N1CCO[C@H]2[C@H](OCCN3CCCC3)CC[C@@H]21	-5.63
CN(C)C1COC2(CCN(C(=O)c3cccc(Cl)c3)CC2)C1 (configuration not stated)	-7.81
CSc1ncc(C(=O)N2C[C@@H]3CC[C@H]2CN(Cc2ccccc2)C3)cn1	-7.49
